ALR inh = inhibitors of human ALR sulfhydryl oxidase, primary screen, biochemical, H2O2 detection, HRP-luminol luminescence, single point. FAD-linked sulfhydryl oxidase ALR (Homo sapiens), P55789. purified ALR, DTT oxidation. inhibition, % (test concentration not listed). actives 3.8% (n = 290,000). AID 485317, 2010;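 active = mean replicate inhibition above about 79%, with every replicate also reaching it, limit read from the data; inconclusive = only one of the two criteria met; inactive = mean below limit and not every replicate reaching it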
Target sequence (P55789 whole entry, looked up): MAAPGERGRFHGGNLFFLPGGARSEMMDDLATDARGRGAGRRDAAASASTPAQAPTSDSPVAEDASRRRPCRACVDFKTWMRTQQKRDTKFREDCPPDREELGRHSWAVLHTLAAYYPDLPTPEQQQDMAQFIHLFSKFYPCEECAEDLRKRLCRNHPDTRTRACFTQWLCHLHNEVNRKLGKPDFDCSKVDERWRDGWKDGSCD
Glyco luc inh = increase of ERlucT glycosylation luciferase signal, primary screen, N-linked glycosylation inhibitor project, D54 ERlucT cells, luminescence, set 2; D54 ERlucT glycosylation luciferase reporter, 24 h; percent of 100 nM tunicamycin response; reporter increase, % at 12.5 µM; actives 0.23% (n = 360,000); AID 588692, 2011;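 active = mean luciferase reporter signal, scaled so untreated is 0 and the glycosylation-blocking control 100, at or above a set limit in every replicate; inconclusive = mean reaches the limit but not every replicate does; inactive = mean below the limit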;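 also: luciferase carries N-glycosylation sites so blocking glycosylation raises the light; 0% = median of neutral control wells and 100% = median of 100 nM tunicamycin wells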
T cell modulator = modulators of CD8 T cell-vesicle binding, primary screen, mouse 2C CD8+ T cells, flow cytometry; 2C CD8+ T cell-vesicle binding; active compounds read low; response (vesicle binding), % at 7 µM; actives 0.068% (n = 330,000); AID 2052, 2009;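 active = response, share of CD8 T cells binding vesicles, and their 90th percentile fluorescence all below set limits, cut at about 80% in these data, passing the limit was not always enough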;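 also: values below 100% mean blocked vesicle binding to the CD8+ T cells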
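material = purified 2C TCR transgenic mouse naive CD8+ T cells | controls = Unloaded micro-vesicles (low), QL9 vesicles with 0.7% DMSO (high) | detection = cytometric PE anti-B7-1 and Alexa647 anti-CD8 signals after 1% paraformaldehyde fixation | incubation = binding step 1.5 h, 37 °C, antibody labelling 20 min, ice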
The depositor's hits bear a star; i = inactive; ? = inconclusive; · = not tested or not shown. This is one part of a sample in which hits are shown more often than they occur.

SMILES	ALR inh	Glyco luc inh	T cell modulator
CN1CCN(C(=O)/C=C/c2c(F)cccc2Cl)CC1	8	-1	300
c1ccc2c(c1)CCN(c1nc3ccccc3n3cnnc13)C2	0	0	244
CN(C)c1ccc(-n2cccc2/C=C/[N+](=O)[O-])cc1	70	64*	113
CCN(CC)Cc1c(-c2ccccc2)[nH]c2ccc(C)cc2c1=O	97*	3	225
COc1ccc([C@@H]2CC(=O)c3c(O)cc(O)cc3O2)cc1O	3	1	862
CNC(=O)C[C@@H]1C(=O)N(c2ccc(OC)cc2)CC1(C)C	·	1	·
Cc1ccccc1N=Nc1c(N)n[nH]c1N	93*	-1	130
CC(C)C(=O)N1CCC2(CC1)Oc1ccc(Cl)cc1C(=O)C21CC(c2cccnc2)=NO1 (stereo not given)	0	-3	0.0*
CCNc1c(NS(=O)(=O)c2ccc(F)c(Cl)c2)c(=O)oc2ccccc12	·	0	466
O=C1NC(=O)C(c2ccccc2)(c2ccc(Cl)cc2Cl)N1 (stereo not given)	·	1	·
CCOc1cc(/C=N/O)ccc1OCc1ccc(C)cc1	98*	4	283
CCOC(=O)C1CCN(c2c(Nc3ccc(C)c(C)c3)c(=O)c2=O)CC1	·	0	367
COc1ccc(C(=O)CSc2nnc(-c3cccnc3)n2Cc2ccco2)cc1	24	0	431
CCN(CCCNC(=O)CNC(=O)Cn1cnc2ccccc2c1=O)c1ccccc1	98*	1	151
O=C1CSC(=S)N1c1cccc(O)c1	-3	1	197
O=C(NC1CCCc2c1cnn2-c1ccccc1F)c1ccncc1 (stereo not given)	·	-3	·
CN1/C(=C\C=N\NC(=O)c2cccnc2)C(C)(C)c2ccccc21	98*	-1	258
CCOC(=O)N1CCC(NC(=O)CSCc2nc(-c3ccc(OC)cc3)oc2C)CC1	86*	2	146
CC(C)C[C@H](NC(=O)N1CCn2c1nc1ccccc12)C(=O)NCC1CCCO1 (stereo not given in full)	-3	2	506
CS(=O)(=O)Nc1ccccc1C(=O)N1CCCC1	-6	0	376
NC(=O)Cn1nc([N+](=O)[O-])nc1Oc1ccccc1C(=O)N1CCOCC1	-9	1	258
CC(=O)c1cccc(NC(=O)N2CCCC2C(=O)Nc2ccc3c(c2)OCCO3)c1 (stereo not given)	-1	0	144
COc1cccc(CNC(=O)c2ccc(C3SCCS3)cc2)c1	91*	1	588
CCCN(CCC)c1nc2ccccc2n2c(C)nnc12	·	4	215
O=C(NCCO)/C(=C\c1cccc([N+](=O)[O-])c1)NC(=O)c1ccco1	8	2	206
SMILES	ALR inh	Glyco luc inh	T cell modulator
CC(C)CC[n+]1ccccc1/C=C/c1ccc(N(C)C)cc1	99*	-2	232
Cc1ccc(NC(=O)CSc2ncc3ccccn23)cc1C	99*	1	190
CCc1ccc(-c2nc(CS(=O)CC(=O)NCCc3ccccc3)c(C)o2)cc1 (stereo not given)	99*	-1	264
NC(=O)c1ccc(NC(=O)COC(=O)C2CC(=O)N(Cc3ccccc3)C2)cc1 (stereo not given)	9	1	307
O=C(COC(=O)CNC(=O)c1ccc(Cl)c([N+](=O)[O-])c1)NC(=O)CN1CCCC1=O	-3	0	525
COc1ccc(NC2c3ccccc3C(=O)N2c2cccnc2)cc1Cl (stereo not given)	83*	0	707
CN(Cc1nc2ccccc2n1C)c1ccccc1	99*	-2	259
Cc1c(C(=O)N(C)Cc2cccc(F)c2)oc2c(Cl)cccc12	-11	-2	371
CCOC(=O)SC1=N/C(=C\c2ccc(N(C)C)cc2)C(=O)S1	84*	2	789
CCn1c(O)c(C=Nc2ccccc2)sc1=S	6	·	480
Cc1ccc2nc(-c3ccccn3)c(Nc3ccccc3C)n2c1	98*	5	250
COC(=O)[C@@]12CCCCN1[C@H](c1ccc(-c3cccc(Cl)c3)cc1)[C@@H]1C(=O)N(C)C(=O)[C@@H]12	1	2	202
O=C(CSc1nc(-c2ccccc2)cc(=O)[nH]1)Nc1ccccc1F	4	1	176
Cc1cc(C(=O)NNC(=O)[C@H](C)NC(=O)c2ccc(Br)cc2)c(C)o1	·	1	289
O=C(CSc1ccc(S(=O)(=O)N2CCOCC2)cn1)Nc1ccc(F)c(F)c1	·	-1	323
Oc1ccc(C2=CSC3=NCCN23)cc1O	100*	7	138
O=[N+]([O-])c1cc(C(F)(F)F)ccc1Sc1ccc2ccccc2n1	3	1	i
O=C(NCC(c1cccnc1)N1CCN(c2ccc(F)cc2)CC1)c1ccco1 (stereo not given)	92*	0	383
CC1(C)OC(=O)C=C(CC2NS(=O)(=O)OC3CCCCC23)O1 (stereo not given)	1	4	552
COC(=O)c1ccc(NC(=O)CSc2nncn2-c2ccccn2)cc1	99*	0	235
COc1ccc(/C=C(\C#N)C(=O)Nc2cccc3ncccc23)cc1OC	·	3	687
C=CCNc1nc(C(=O)OCC(=O)N(Cc2ccccc2)C(C)C)cs1	2	0	278
Cc1cccn2c(=O)c3cc(C(=O)N4CCCCC4)sc3nc12	18	34*	917
COc1cc2c(cc1OC(C)=O)CCCCC2=O	·	2	·
CN1CCc2c(sc(NC(=O)c3ccco3)c2C(N)=O)C1	11	1	675
SMILES	ALR inh	Glyco luc inh	T cell modulator
O=c1cc(-c2ccc(O)cc2)oc2c1ccc1ccccc12	0	-3	236
CN(C)c1ccc2c(c1[N+](=O)[O-])Cc1ccccc1-2	·	-2	·
Cc1cc(C(C)(C)C)cc(C)c1COC(=O)CN1C(=O)NC2(CCCC2)C1=O	-2	-4	557
CC(C)(C)c1ccc(/C=N/NC(=S)Nc2cccnc2)cc1	2	·	124
COc1cc2c(cc1OC)C(NC(=O)C(F)(F)F)CNC2=O (stereo not given)	·	-9	154
c1ccc2c(NCCc3c[nH]c4ccccc34)c3ccccc3nc2c1	0	-14	104
CCOC(=O)Nc1c2ccccc2nc2ccccc12	-111	34*	91
COC(=O)c1sc(-c2ccc(Cl)cc2)cc1NC(=O)c1ccccc1C(=O)O	97*	-3	130
O=C1CSC(c2ccccc2[N+](=O)[O-])N1c1ccc(O)cc1 (stereo not given)	-16	0	311
O=C(OCCc1ccccc1)c1cc(O)c(O)c(O)c1	99*	-7	186
COC(=O)[C@@H](Cc1ccccc1)NC(=O)[C@H]1CCC(=O)N1C(=O)OCc1ccccc1	·	-1	103
COc1ccccc1/C=C/C=N/NC(=O)c1cc(-c2ccco2)[nH]n1	98*	3	564
